Reference: ChEMBL document CHEMBL3046353, “Synthesis and fungicidal activity of some 5-membered heterocyclic derivatives containing benzimidazoles” (1993)
Active and inactive are the calls of the source. No cut-off for these calls is given here.

How the values were obtained:
[1] = tested on: Avena sativa; assay: Pre-emergence herbicidal activity against Avena sativa; assay type: functional, organism-based
[2] = tested on: Rhizoctonia solani; assay: Fungicidal activity against Rhizoctonia solani at 500 ppm after 7 days by poisoned food technique; assay type: functional; conditions: 168 h, read-out: GI
How it was run: (§1)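 Cultures kept on potato dextrose agar. Each compound, dissolved in acetone, was added to potato dextrose agar at a final 500 ppm (w/v) (poisoned food technique). A disc cut from the periphery of a seven-day-old culture was inoculated onto each set. Control sets held potato dextrose agar only. The read-out is percentage inhibition of fungal growth relative to control.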

[3] = tested on: Helminthosporium; assay: Fungicidal activity against Helminthosporium oryzae at 500 ppm after 7 days by poisoned food technique; assay type: functional; conditions: 168 h, read-out: GI; how it was run: as §1
[4] = tested on: Oryza sativa; assay: Post-emergence herbicidal activity against Oryza sativa (rice); assay type: functional, organism-based
[5] = tested on: Tetranychus cinnabarinus; assay: Insecticidal activity against Tetranychus cinnabarinus (carmine spider mite); assay type: functional, organism-based
[6] = tested on: Convolvulaceae; assay: Pre-emergence herbicidal activity against Convolvulaceae (morning glory family); assay type: functional, organism-based
[7] = tested on: Convolvulaceae; assay: Post-emergence herbicidal activity against Convolvulaceae (morning glory family); assay type: functional, organism-based
[8] = tested on: Oryza sativa; assay: Pre-emergence herbicidal activity against Oryza sativa (rice); assay type: functional, organism-based
[9] = tested on: Musca domestica; assay: Insecticidal activity against Musca domestica (house fly); assay type: functional, organism-based
[10] = tested on: Schoenoplectus acutus; assay: Post-emergence herbicidal activity against Schoenoplectus acutus (hardstem bulrush); assay type: functional, organism-based
[11] = tested on: Abutilon theophrasti; assay: Post-emergence herbicidal activity against Abutilon theophrasti (velvetleaf); assay type: functional, organism-based
[12] = tested on: Schoenoplectus acutus; assay: Pre-emergence herbicidal activity against Schoenoplectus acutus (hardstem bulrush); assay type: functional, organism-based
[13] = tested on: Echinochloa crus-galli; assay: Herbicidal activity against Echinochloa crus-galli (barnyard grass) under paddy conditions; assay type: functional, organism-based
[14] = tested on: Avena sativa; assay: Post-emergence herbicidal activity against Avena sativa; assay type: functional, organism-based
[15] = tested on: Sagittaria latifolia; assay: Post-emergence herbicidal activity against Sagittaria latifolia (broadleaf arrowhead); assay type: functional, organism-based
[16] = tested on: Sagittaria latifolia; assay: Herbicidal activity against Sagittaria latifolia (broadleaf arrowhead) under paddy conditions; assay type: functional, organism-based
[17] = tested on: Echinochloa crus-galli; assay: Pre-emergence herbicidal activity against Echinochloa crus-galli (barnyard grass); assay type: functional, organism-based
[18] = tested on: Schoenoplectus acutus; assay: Herbicidal activity against Schoenoplectus acutus (hardstem bulrush) under paddy conditions; assay type: functional, organism-based
[19] = tested on: Echinochloa crus-galli; assay: Post-emergence herbicidal activity against Echinochloa crus-galli (barnyard grass); assay type: functional, organism-based
[20] = tested on: Abutilon theophrasti; assay: Pre-emergence herbicidal activity against Abutilon theophrasti (velvetleaf); assay type: functional, organism-based
[21] = tested on: Avena sativa; assay: Herbicidal activity against Avena sativa under paddy conditions; assay type: functional, organism-based
[22] = tested on: Culex pipiens pallens; assay: Insecticidal activity against Culex pipiens pallens (mosquito) at 3 to 5 ppm; assay type: functional, organism-based
[23] = tested on: Sagittaria latifolia; assay: Pre-emergence herbicidal activity against Sagittaria latifolia (broadleaf arrowhead); assay type: functional, organism-based
[24] = tested on: Spodoptera litura; assay: Insecticidal activity against Spodoptera litura; assay type: functional, organism-based
[25] = tested on: Convolvulaceae; assay: Herbicidal activity against Convolvulaceae (morning glory family) under paddy conditions; assay type: functional, organism-based
[26] = tested on: Oryza sativa; assay: Herbicidal activity against Oryza sativa (rice) under paddy conditions; assay type: functional, organism-based

Row | Compound | Activity [1] | inhibition of growth at 500 ppm [2] [%] | inhibition of growth at 500 ppm [3] [%] | Activity [4] | Activity [5] | Activity [6] | Activity [7] | Activity [8] | Activity [9] | Activity [10] | Activity [11] | Activity [12] | Activity [13] | Activity [14] | Activity [15] | Activity [16] | Activity [17] | Activity [18] | Activity [19] | Activity [20] | further results
1 | Nn1c(SCc2nc3ccccc3[nH]2)nnc1-c1ccccc1Cl | inactive | 39.8 | 52.3 | inactive | inactive | inactive | inactive | inactive | inactive | inactive | inactive | inactive | inactive | inactive | inactive | inactive | inactive | inactive | inactive | inactive | Activity [21]: inactive; Activity [22]: Active; Activity [23]: inactive; Activity [24]: inactive; Activity [25]: inactive; Activity [26]: inactive
2 | Nn1c(SCc2nc3ccccc3[nH]2)nnc1-c1ccncc1 | inactive | 29.3 | 30 | inactive | inactive | inactive | inactive | inactive | inactive | inactive | inactive | inactive | inactive | inactive | inactive | inactive | inactive | inactive | inactive | inactive | Activity [21]: inactive; Activity [22]: Active; Activity [23]: inactive; Activity [24]: inactive; Activity [25]: inactive; Activity [26]: inactive
3 | Cc1ccc2[nH]c(CSc3nnc(-c4cccc(Cl)c4)n3N)nc2c1 | inactive | 71.2 | 82.5 | inactive | inactive | inactive | inactive | inactive | inactive | inactive | inactive | inactive | inactive | inactive | inactive | inactive | inactive | inactive | inactive | inactive | Activity [21]: inactive; Activity [22]: Active; Activity [23]: inactive; Activity [24]: inactive; Activity [25]: inactive; Activity [26]: inactive
4 | Cc1ccc2[nH]c(CSc3nc4ccccc4[nH]3)nc2c1 | inactive | 61.3 | 81.3 | inactive | inactive | inactive | inactive | inactive | inactive | inactive | inactive | inactive | inactive | inactive | inactive | inactive | inactive | inactive | inactive | inactive | Activity [21]: inactive; Activity [22]: Active; Activity [23]: inactive; Activity [24]: inactive; Activity [25]: inactive; Activity [26]: inactive
5 | Nn1c(SCc2nc3ccccc3[nH]2)nnc1-c1ccccc1 | inactive | 74.5 | 92.5 | inactive | inactive | inactive | inactive | inactive | inactive | inactive | inactive | inactive | inactive | inactive | inactive | inactive | inactive | inactive | inactive | inactive | Activity [21]: inactive; Activity [22]: Active; Activity [23]: inactive; Activity [24]: inactive; Activity [25]: inactive; Activity [26]: inactive
6 | Clc1ccccc1-c1nnc(SCc2nc3ccccc3[nH]2)o1 | inactive | 56.2 | 75 | inactive | inactive | inactive | inactive | inactive | inactive | inactive | inactive | inactive | inactive | inactive | inactive | inactive | inactive | inactive | inactive | inactive | Activity [21]: inactive; Activity [22]: Active; Activity [23]: inactive; Activity [24]: inactive; Activity [25]: inactive; Activity [26]: inactive
7 | Cc1ccc2[nH]c(CSc3nnc(-c4ccccc4)n3N)nc2c1 | inactive | 70.5 | 81.2 | inactive | inactive | inactive | inactive | inactive | inactive | inactive | inactive | inactive | inactive | inactive | inactive | inactive | inactive | inactive | inactive | inactive | Activity [21]: inactive; Activity [22]: Active; Activity [23]: inactive; Activity [24]: inactive; Activity [25]: inactive; Activity [26]: inactive
8 | Clc1ccc(-c2nnc(SCc3nc4ccccc4[nH]3)o2)cc1 | inactive | 21.2 | 39.7 | inactive | inactive | inactive | inactive | inactive | inactive | inactive | inactive | inactive | inactive | inactive | inactive | inactive | inactive | inactive | inactive | inactive | Activity [21]: inactive; Activity [22]: Active; Activity [23]: inactive; Activity [24]: inactive; Activity [25]: inactive; Activity [26]: inactive
9 | Nn1c(SCc2nc3ccccc3[nH]2)nnc1-c1ccc(Cl)cc1 | inactive | 20 | 45.3 | inactive | inactive | inactive | inactive | inactive | inactive | inactive | inactive | inactive | inactive | inactive | inactive | inactive | inactive | inactive | inactive | inactive | Activity [21]: inactive; Activity [22]: Active; Activity [23]: inactive; Activity [24]: inactive; Activity [25]: inactive; Activity [26]: inactive
